Source: ChEMBL document CHEMBL5108039, “Piperazine tethered bergenin heterocyclic hybrids: design, synthesis, anticancer activity, and molecular docking studies” (RSC Med Chem, 2022)
Calls of active or inactive are those of the source. No cut-off for these calls is given here.

Columns and labels:
CAL-27 [1] = experiment: Cytotoxicity against human CAL-27 cells assessed as cell growth inhibition; type: functional, cell-based
Method in brief: (§1)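 Compounds were dissolved in sterile DMSO as 10 mg ml−1 stocks and tested for in vitro growth inhibition of human cancer cell lines. Doxorubicin was the standard drug and DMSO (0.01%) the vehicle control. IC50 values are reported as means.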

SCC-9 [2] = experiment: Cell cycle arrest in human SCC-9 cells assessed as accumulation at G2/M phase at 0.5 uM incubated for 24 hrs by flow cytometry (reference value: 14.2 %); type: functional
[3] = Cytotoxicity against human BEAS-2B cells assessed as cell growth inhibition; type: toxicity, cell-based
Method in brief: (§2)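 Compounds were dissolved in sterile DMSO as 10 mg ml−1 stocks and tested in vitro for cytotoxicity in a cell-line panel, with DMSO (0.01%) as vehicle control and doxorubicin as standard. Mean IC50 values were reported, and the normal lung epithelial cells were tested up to 100 μM.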

SCC-9 [4] = experiment: Cell cycle arrest in human SCC-9 cells assessed as accumulation at S phase at 0.5 uM incubated for 24 hrs by flow cytometry (reference value: 14.4 %); type: functional
CAL-27 [5] = experiment: Induction of apoptosis in human CAL-27 cells assessed as live cells at 0.5 uM incubated for 24 hrs by Annexin V-FITC/PI staining based flow cytometric analysis (reference value: 99.8 %); type: functional
Method in brief: (§3)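 CAL27 cells were treated with vehicle, doxorubicin or test compounds at 10–63 μM, and apoptosis was assessed by annexin V–FITC/PI staining with flow cytometry. Cells were scored as live, early apoptotic, late apoptotic or necrotic. The vehicle was DMSO (0.01%).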

CAL-27 [6] = experiment: Cell cycle arrest in human CAL-27 cells assessed as accumulation at G2/M phase at 0.5 uM incubated for 24 hrs by flow cytometry (reference value: 11.9 %); type: functional
HCT-15 = experiment: Cytotoxicity against human HCT-15 cells assessed as cell growth inhibition; type: functional, cell-based; method in brief: as §1
SCC-9 [7] = experiment: Cytotoxicity against human SCC-9 cells assessed as cell growth inhibition; type: functional, cell-based; method in brief: as §1
SCC-9 [8] = experiment: Induction of apoptosis in human SCC-9 cells assessed as necrotic cells at 0.5 uM incubated for 24 hrs by Annexin V-FITC/PI staining based flow cytometric analysis (reference value: 0.1 %); type: functional
SCC-9 [9] = experiment: Induction of apoptosis in human SCC-9 cells assessed as late apoptotic cells at 0.5 uM incubated for 24 hrs by Annexin V-FITC/PI staining based flow cytometric analysis (reference value: 1.4 %); type: functional
SCC-9 [10] = experiment: Induction of apoptosis in human SCC-9 cells assessed as early apoptotic cells at 0.5 uM incubated for 24 hrs by Annexin V-FITC/PI staining based flow cytometric analysis (reference value: 2.8 %); type: functional
SCC-9 [11] = experiment: Induction of apoptosis in human SCC-9 cells assessed as live cells at 0.5 uM incubated for 24 hrs by Annexin V-FITC/PI staining based flow cytometric analysis (reference value: 95.7 %); type: functional
CAL-27 [12] = experiment: Cell cycle arrest in human CAL-27 cells assessed as accumulation at S phase at 0.5 uM incubated for 24 hrs by flow cytometry (reference value: 3.6 %); type: functional
CAL-27 [13] = experiment: Induction of apoptosis in human CAL-27 cells assessed as necrotic cells at 0.5 uM incubated for 24 hrs by Annexin V-FITC/PI staining based flow cytometric analysis (reference value: 0.0 %); type: functional; method in brief: as §3
CAL-27 [14] = experiment: Induction of apoptosis in human CAL-27 cells assessed as late apoptotic cells at 0.5 uM incubated for 24 hrs by Annexin V-FITC/PI staining based flow cytometric analysis (reference value: 0.1 %); type: functional; method in brief: as §3
A549 = experiment: Cytotoxicity against human A549 cells assessed as cell growth inhibition; type: functional, cell-based; method in brief: as §2
CAL-27 [15] = experiment: Cell cycle arrest in human CAL-27 cells assessed as accumulation at G0/G1 phase at 0.5 uM incubated for 24 hrs by flow cytometry (reference value: 77.6 %); type: functional
SCC-9 [16] = experiment: Cell cycle arrest in human SCC-9 cells assessed as accumulation at G0/G1 phase at 0.5 uM incubated for 24 hrs by flow cytometry (reference value: 70.8 %); type: functional
CAL-27 [17] = experiment: Induction of apoptosis in human CAL-27 cells assessed as early apoptotic cells at 0.5 uM incubated for 24 hrs by Annexin V-FITC/PI staining based flow cytometric analysis (reference value: 0.1 %); type: functional; method in brief: as §3
CAL-27 [18] = experiment: Induction of apoptosis in human CAL-27 cells assessed as necrotic cells at 42 uM incubated for 24 hrs by Annexin V-FITC/PI staining based flow cytometric analysis (reference value: 0.0 %); type: functional
CAL-27 [19] = experiment: Induction of apoptosis in human CAL-27 cells assessed as early apoptotic cells at 21 uM incubated for 24 hrs by Annexin V-FITC/PI staining based flow cytometric analysis (reference value: 0.1 %); type: functional; method in brief: as §3
CAL-27 [20] = experiment: Cell cycle arrest in human CAL-27 cells assessed as accumulation at G0/G1 phase at 21 uM incubated for 24 hrs by flow cytometry (reference value: 77.6 %); type: functional
CAL-27 [21] = experiment: Induction of apoptosis in human CAL-27 cells assessed as downregulation of vimentin gene expression at 21 uM by qRT-PCR analysis; type: functional, cell-based
Method in brief: (§4)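 CAL27 cells were treated with test compounds at several concentrations. Relative expression of vimentin, E-cad, Nanog, Oct-4, Bax and BcL-2 was measured by qRT-PCR against vehicle-treated control cells.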

CAL-27 [22] = experiment: Induction of apoptosis in human CAL-27 cells assessed as live cells at 42 uM incubated for 24 hrs by Annexin V-FITC/PI staining based flow cytometric analysis (reference value: 99.8 %); type: functional; method in brief: as §3
CAL-27 [23] = experiment: Induction of apoptosis in human CAL-27 cells assessed as early apoptotic cells at 42 uM incubated for 24 hrs by Annexin V-FITC/PI staining based flow cytometric analysis (reference value: 0.1 %); type: functional; method in brief: as §3
CAL-27 [24] = experiment: Induction of apoptosis in human CAL-27 cells assessed as live cells at 21 uM incubated for 24 hrs by Annexin V-FITC/PI staining based flow cytometric analysis (reference value: 99.8 %); type: functional; method in brief: as §3
CAL-27 [25] = experiment: Induction of apoptosis in human CAL-27 cells assessed as downregulation of Oct-4 gene expression at 21 uM by qRT-PCR analysis; type: functional, cell-based; method in brief: as §4
CAL-27 [26] = experiment: Induction of apoptosis in human CAL-27 cells assessed as late apoptotic cells at 42 uM incubated for 24 hrs by Annexin V-FITC/PI staining based flow cytometric analysis (reference value: 0.1 %); type: functional; conditions: in the assay text read “early apoptotic cells” for “late apoptotic cells”; method in brief: as §3
CAL-27 [27] = experiment: Induction of apoptosis in human CAL-27 cells assessed as downregulation of BcL-2 gene expression at 21 uM by qRT-PCR analysis; type: functional, cell-based; method in brief: as §4
CAL-27 [28] = experiment: Cell cycle arrest in human CAL-27 cells assessed as accumulation at S phase at 21 uM incubated for 24 hrs by flow cytometry (reference value: 3.6 %); type: functional
CAL-27 [29] = experiment: Induction of apoptosis in human CAL-27 cells assessed as necrotic cells at 21 uM incubated for 24 hrs by Annexin V-FITC/PI staining based flow cytometric analysis (reference value: 0.0 %); type: functional
CAL-27 [30] = experiment: Induction of apoptosis in human CAL-27 cells assessed as upregulation of Bax gene expression at 42 uM by qRT-PCR analysis; type: functional, cell-based
Method in brief: (§5)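 CAL27 cells were treated with test agents at different concentrations. Relative mRNA levels of vimentin, E-cad, Nanog, Oct-4, Bax and Bcl-2 were then quantified by qRT-PCR as apoptosis, EMT and stemness markers.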

CAL-27 [31] = experiment: Induction of apoptosis in human CAL-27 cells assessed as upregulation of Bax gene expression at 21 uM by qRT-PCR analysis; type: functional, cell-based; method in brief: as §5
CAL-27 [32] = experiment: Cell cycle arrest in human CAL-27 cells assessed as accumulation at G0/G1 phase at 42 uM incubated for 24 hrs by flow cytometry (reference value: 77.6 %); type: functional
CAL-27 [33] = experiment: Induction of apoptosis in human CAL-27 cells assessed as late apoptotic cells at 21 uM incubated for 24 hrs by Annexin V-FITC/PI staining based flow cytometric analysis (reference value: 0.1 %); type: functional; method in brief: as §3
CAL-27 [34] = experiment: Induction of apoptosis in human CAL-27 cells assessed as downregulation of Oct-4 gene expression at 42 uM by qRT-PCR analysis; type: functional, cell-based; method in brief: as §4
CAL-27 [35] = experiment: Induction of apoptosis in human CAL-27 cells assessed as downregulation of BcL-2 gene expression at 42 uM by qRT-PCR analysis; type: functional, cell-based; method in brief: as §4
CAL-27 [36] = experiment: Induction of apoptosis in human CAL-27 cells assessed as downregulation of Nanog gene expression at 21 uM by qRT-PCR analysis; type: functional, cell-based; method in brief: as §4
CAL-27 [37] = experiment: Induction of apoptosis in human CAL-27 cells assessed as downregulation of Nanog gene expression at 42 uM by qRT-PCR analysis; type: functional, cell-based; method in brief: as §4
MCF7 = experiment: Cytotoxicity against human MCF7 cells assessed as cell growth inhibition; type: functional, cell-based; method in brief: as §1
CAL-27 [38] = experiment: Induction of apoptosis in human CAL-27 cells assessed as upregulation of E-cad gene expression at 42 uM by qRT-PCR analysis; type: functional, cell-based; method in brief: as §5
CAL-27 [39] = experiment: Cell cycle arrest in human CAL-27 cells assessed as accumulation at S phase at 42 uM incubated for 24 hrs by flow cytometry (reference value: 3.6 %); type: functional
CAL-27 [40] = experiment: Cell cycle arrest in human CAL-27 cells assessed as accumulation at G2/M phase at 42 uM incubated for 24 hrs by flow cytometry (reference value: 11.9 %); type: functional
CAL-27 [41] = experiment: Cell cycle arrest in human CAL-27 cells assessed as accumulation at G2/M phase at 21 uM incubated for 24 hrs by flow cytometry (reference value: 11.9 %); type: functional
CAL-27 [42] = experiment: Induction of apoptosis in human CAL-27 cells assessed as upregulation of E-cad gene expression at 21 uM by qRT-PCR analysis; type: functional, cell-based; method in brief: as §5
CAL-27 [43] = experiment: Induction of apoptosis in human CAL-27 cells assessed as downregulation of vimentin gene expression at 42 uM by qRT-PCR analysis; type: functional, cell-based; method in brief: as §4

## COc1cccc2c1C(=O)c1c(O)c3c(c(O)c1C2=O)C[C@@](O)(C(=O)CO)C[C@@H]3O[C@H]1C[C@H](N)[C@H](O)[C@H](C)O1 [DOXORUBICIN]
CAL-27 [1]
  IC50: 0.4 µM
SCC-9 [2]
  Activity: 55.6%
[3]
  IC50: 0.8 µM
SCC-9 [4]
  Activity: 16.31%
CAL-27 [5]
  Activity: 16%
CAL-27 [6]
  Activity: 34.3%
HCT-15
  IC50: 0.8 µM
SCC-9 [7]
  IC50: 0.39 µM
SCC-9 [8]
  Activity: 51.5%
SCC-9 [9]
  Activity: 41%
SCC-9 [10]
  Activity: 0.3%
SCC-9 [11]
  Activity: 7.1%
CAL-27 [12]
  Activity: 4.2%
CAL-27 [13]
  Activity: 24.4%
CAL-27 [14]
  Activity: 58.9%
A549
  IC50: 0.8 µM
CAL-27 [15]
  Activity: 59.7%
SCC-9 [16]
  Activity: 29%
CAL-27 [17]
  Activity: 0.7%

## COc1c(O)c(CN2CCN(S(=O)(=O)c3ccc(I)cc3)CC2)c2c(c1O)C1O[C@H](CO)[C@@H](O)[C@H](O)C1OC2=O (stereo partly specified)
CAL-27 [18]
  Activity: 2%
CAL-27 [19]
  Activity: 1.1%
CAL-27 [1]
  IC50: 41.6 µM
CAL-27 [20]
  Activity: 83.3%
CAL-27 [21]
  Activity: Active
CAL-27 [22]
  Activity: 94.6%
CAL-27 [23]
  Activity: 1.7%
CAL-27 [24]
  Activity: 97.1%
CAL-27 [25]
  Activity: Active
CAL-27 [26]
  Activity: 1.7%
[3]
  IC50: > 100 µM
CAL-27 [27]
  Activity: Active
CAL-27 [28]
  Activity: 3.5%
CAL-27 [29]
  Activity: 1.1%
CAL-27 [30]
  Activity: Active
CAL-27 [31]
  Activity: Active
CAL-27 [32]
  Activity: 83.7%
CAL-27 [33]
  Activity: 0.7%
CAL-27 [34]
  Activity: Active
CAL-27 [35]
  Activity: Active
HCT-15
  IC50: > 100 µM
SCC-9 [7]
  IC50: > 100 µM
CAL-27 [36]
  Activity: Active
CAL-27 [37]
  Activity: Active
MCF7
  IC50: > 100 µM
CAL-27 [38]
  Activity: Active
CAL-27 [39]
  Activity: 1.9%
A549
  IC50: > 100 µM
CAL-27 [40]
  Activity: 11.5%
CAL-27 [41]
  Activity: 12.6%
CAL-27 [42]
  Activity: Active
CAL-27 [43]
  Activity: Active
